ChEMBL document CHEMBL1139543, “Antineoplastic agents. 445. Synthesis and evaluation of structural modifications of (Z)- and (E)-combretastatin A-41” (J Med Chem, 2005)
≈ marks a conversion by molar mass, not a printed value.

Experiments:
SW-1736 = assay: Growth inhibition against human thyroid cell line( SW 1736); assay type: functional
Neisseria gonorrhoeae [1] = assay: Minimum inhibitory concentration against Neisseria gonorrhoeae was determined in the disk diffusion assay; value ranges from 50-100 ug/disk; assay type: functional
P388 = assay: Effective dose against murine P388 leukemia cell line; assay type: functional; settings: Mus musculus, read-out: ED50 (the source's name)
Tubulin beta-1 chain = Tubulin beta-1 chain (Homo sapiens, UniProt Q9H4B7); assay: Inhibition of tubulin polymerization upon incubation for 20 min at 30 degree C
Sequence of Tubulin beta-1 chain (Q9H4B7 whole entry): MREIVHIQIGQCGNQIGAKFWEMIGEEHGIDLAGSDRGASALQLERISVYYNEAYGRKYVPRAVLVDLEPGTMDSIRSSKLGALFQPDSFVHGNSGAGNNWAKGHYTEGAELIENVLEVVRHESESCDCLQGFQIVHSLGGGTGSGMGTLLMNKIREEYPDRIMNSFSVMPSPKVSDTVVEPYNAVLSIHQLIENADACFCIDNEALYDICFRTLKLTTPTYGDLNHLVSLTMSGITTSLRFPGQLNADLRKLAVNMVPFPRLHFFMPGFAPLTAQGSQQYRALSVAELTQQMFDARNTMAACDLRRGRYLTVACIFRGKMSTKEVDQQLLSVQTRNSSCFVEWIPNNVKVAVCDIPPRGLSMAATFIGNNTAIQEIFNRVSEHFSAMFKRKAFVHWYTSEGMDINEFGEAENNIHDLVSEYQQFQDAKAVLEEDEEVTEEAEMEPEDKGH
Summary of the method: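 Purified tubulin at 10 µM (1.0 mg/mL) in 0.8 M monosodium glutamate, pH 6.6, with 4% (v/v) DMSO and varying compound concentrations. Preincubated 15 min at 37 °C, chilled on ice, then GTP (0.4 mM) added. Warmed from 0 °C to 30 °C, and assembly followed 20 min by turbidity at 350 nm. IC50 interpolated; at least two determinations; SD reported.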

BXPC-3 = assay: Growth inhibition against human pancreas carcinoma cell line (BxPC-3); assay type: functional
DU-145 = assay: Growth inhibition against human prostate cell line (DU-145); assay type: functional
SK-N-SH = assay: Growth inhibition against human neuroblastoma cell line (SK-N-SH); assay type: functional
NCI-H460 = assay: Growth inhibition against human lung-NSC NCI-H460 cell line; assay type: functional
FaDu = assay: Growth inhibition against human pharynx FADU cell line; assay type: functional
Streptococcus pneumoniae = assay: Minimum inhibitory concentration against Streptococcus pneumoniae was determined in the disk diffusion assay; value ranges from 50-100 ug/disk; assay type: functional
Micrococcus luteus [2] = assay: Minimum inhibitory concentration against Micrococcus luteus was determined in the disk diffusion assay; value ranges from 12.5-25 ug/disk
Candida albicans [3] = assay: Minimum inhibitory concentration against Candida albicans was determined in the disk diffusion assay; value ranges from 25-50 ug/disk; assay type: functional
Summary of the method: (§1)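 Disk diffusion on Sabouraud Dextrose Agar. MIC taken as the lowest drug amount giving a clear zone of growth inhibition.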

Staphylococcus aureus = assay: Minimum inhibitory concentration against Staphylococcus aureus was determined in the disk diffusion assay; value ranges from 25-50 ug/disk; assay type: functional
Micrococcus luteus [4] = assay: Minimum inhibitory concentration against Micrococcus luteus was determined in the disk diffusion assay; value ranges from 12.5-25 ug/disk; assay type: functional
Candida albicans [5] = assay: Minimum inhibitory concentration against Candida albicans was determined in the disk diffusion assay; value ranges from 50-100 ug/disk; assay type: functional; summary of the method: as §1
Neisseria gonorrhoeae [6] = assay: Minimum inhibitory concentration against Neisseria gonorrhoeae was determined in the disk diffusion assay; value ranges from 12.5-25 ug/disk; assay type: functional
Cryptococcus neoformans = assay: Minimum inhibitory concentration against Cryptococcus neoformans was determined in the disk diffusion assay; value ranges from 6.25-12.5 ug/disk; assay type: functional

Row | SMILES | GI50 (SW-1736) [µg/mL] | MIC (Neisseria gonorrhoeae [1]) [ug/disk] | EC50 (P388) [µg/mL] | IC50 (Tubulin beta-1 chain) [µM] | GI50 (BXPC-3) [µg/mL] | GI50 (DU-145) [µg/mL] | GI50 (SK-N-SH) [µg/mL] | GI50 (NCI-H460) [µg/mL] | MIC (Streptococcus pneumoniae) [ug/disk] | MIC (Micrococcus luteus [2]) [ug/disk] | MIC (Candida albicans [3]) [ug/disk] | MIC (Staphylococcus aureus) [ug/disk] | MIC (Micrococcus luteus [4]) [ug/disk] | MIC (Candida albicans [5]) [ug/disk] | MIC (Neisseria gonorrhoeae [6]) [ug/disk] | MIC (Cryptococcus neoformans) [ug/disk] | GI50 (FaDu) [µg/mL]
1 | COc1ccc(/C=C\c2cc(OC)c(OC)c(OC)c2)cc1N | 0.0008 (≈ 0.00254 µM) |  | > 0.01 |  | 0.00043 (≈ 0.00136 µM) | 0.00033 (≈ 0.00105 µM) | 0.00023 (≈ 0.000729 µM) | 0.00033 (≈ 0.00105 µM) |  |  |  |  |  |  |  |  | 0.00053 (≈ 0.00168 µM)
2 | COc1ccc(/C=C/c2cc(OC)c(OC)c(OC)c2)cc1Br | 10.8 (≈ 28.5 µM) |  | 3.08 (≈ 8.12 µM) | 31 | 0.34 (≈ 0.897 µM) | 0.46 (≈ 1.21 µM) | 0.4 (≈ 1.05 µM) | 0.36 (≈ 0.949 µM) |  |  |  |  |  |  |  |  | 11.4 (≈ 30.1 µM)
3 | COc1ccc(/C=C\c2cc(OC)c(OC)c(OC)c2)cc1OP(=O)([O-])[O-].[Na+].[Na+] [FOSBRETABULIN DISODIUM] | 0.00061 |  | 0.0029 |  | 0.23 | 0.00072 | 0.00025 | 0.00035 |  |  |  |  |  |  |  |  | 0.00045
4 | COc1ccc(/C=C/c2cc(OC)c(O)c(OC)c2)cc1O | > 10 |  | 4.49 (≈ 14.9 µM) | 14 | 5 (≈ 16.5 µM) | 6.3 (≈ 20.8 µM) | 5.5 (≈ 18.2 µM) | 4.9 (≈ 16.2 µM) |  |  |  |  |  | 100 | 25 | 12.5 | 3.2 (≈ 10.6 µM)
5 | COc1ccc(/C=C/c2cc(OC)c(OC)c(OC)c2)cc1[N+](=O)[O-] | 2.8 (≈ 8.11 µM) |  | > 10 |  | > 10 | > 10 | 7.3 (≈ 21.1 µM) |  |  |  |  |  |  |  |  |  | 3.8 (≈ 11 µM)
6 | COc1ccc(/C=C\c2cc(OC)c(OC)c(OC)c2)cc1OCCOS(C)(=O)=O | 1 (≈ 2.28 µM) |  | 2.87 (≈ 6.55 µM) | > 40 | 2.7 (≈ 6.16 µM) | 0.59 (≈ 1.35 µM) | 3 (≈ 6.84 µM) | 0.42 (≈ 0.958 µM) |  |  |  |  |  |  |  |  | 0.41 (≈ 0.935 µM)
7 | COc1ccc(/C=C\c2cc(OC)c(O)c(OC)c2)cc1O | 3.4 (≈ 11.2 µM) |  | 0.25 (≈ 0.827 µM) |  | > 4 | 0.17 (≈ 0.562 µM) | 0.19 (≈ 0.628 µM) | 0.74 (≈ 2.45 µM) |  |  |  |  |  |  | 25 |  | 0.23 (≈ 0.761 µM)
8 | COc1ccc(/C=C\c2cc(OC)c(OC)c(OC)c2)cc1N(C)C | 0.8 (≈ 2.33 µM) |  | 0.9 (≈ 2.62 µM) |  | 0.015 (≈ 0.0437 µM) | 0.11 (≈ 0.32 µM) | 0.01 (≈ 0.0291 µM) | 0.4 (≈ 1.16 µM) |  |  |  |  |  |  |  |  | 0.09 (≈ 0.262 µM)
9 | COc1ccc(/C=C\c2cc(OC)c(OC)c(OC)c2)cc1O [COMBRETASTATIN A4] | 0.00026 (≈ 0.000822 µM) |  | 0.0026 (≈ 0.00822 µM) |  | > 0.1 | 0.00076 (≈ 0.0024 µM) | 0.00026 (≈ 0.000822 µM) | 0.00056 (≈ 0.00177 µM) |  |  |  |  |  |  |  |  | 0.00065 (≈ 0.00205 µM)
10 | COc1ccc(/C=C\c2cc(OC)c(OC)c(OC)c2)cc1Br | 0.034 (≈ 0.0897 µM) |  | 0.16 (≈ 0.422 µM) | 1.1 | 0.007 (≈ 0.0185 µM) | 0.027 (≈ 0.0712 µM) | 0.002 (≈ 0.00527 µM) | 0.033 (≈ 0.087 µM) |  |  |  |  |  |  |  |  | 0.0058 (≈ 0.0153 µM)
11 | COc1ccc(/C=C\c2cc(OC)c(OC)c(OC)c2)cc1OC(=O)N(CCCl)CCCl | 0.72 (≈ 1.49 µM) |  | 0.074 (≈ 0.153 µM) | > 40 | 2.8 (≈ 5.78 µM) | 0.31 (≈ 0.64 µM) | 0.14 (≈ 0.289 µM) | 0.37 (≈ 0.764 µM) |  |  |  |  |  |  |  |  | 0.15 (≈ 0.31 µM)
12 | COc1ccc(/C=C\c2cc(OC)c(OC)c(OC)c2)cc1[N+](=O)[O-] | 0.0067 (≈ 0.0194 µM) |  | 2.4 (≈ 6.95 µM) | 2.6 | 0.029 (≈ 0.084 µM) | 0.047 (≈ 0.136 µM) | 0.014 (≈ 0.0405 µM) | 0.0038 (≈ 0.011 µM) |  |  |  |  |  |  |  |  | 0.047 (≈ 0.136 µM)

Further lines, with some results ahead:

Row | GI50 (SW-1736) [µg/mL] | MIC (Neisseria gonorrhoeae [1]) [ug/disk] | EC50 (P388) [µg/mL] | IC50 (Tubulin beta-1 chain) [µM] | GI50 (BXPC-3) [µg/mL] | GI50 (DU-145) [µg/mL] | GI50 (SK-N-SH) [µg/mL] | GI50 (NCI-H460) [µg/mL] | MIC (Streptococcus pneumoniae) [ug/disk] | MIC (Micrococcus luteus [2]) [ug/disk] | MIC (Candida albicans [3]) [ug/disk] | MIC (Staphylococcus aureus) [ug/disk] | MIC (Micrococcus luteus [4]) [ug/disk] | MIC (Candida albicans [5]) [ug/disk] | MIC (Neisseria gonorrhoeae [6]) [ug/disk] | MIC (Cryptococcus neoformans) [ug/disk] | SMILES | GI50 (FaDu) [µg/mL]
13 | 0.38 (≈ 1.01 µM) | 100 | 0.63 (≈ 1.68 µM) | 6.5 | 0.26 (≈ 0.694 µM) | 0.43 (≈ 1.15 µM) | 0.18 (≈ 0.481 µM) | 0.37 (≈ 0.988 µM) |  |  |  |  |  |  |  |  | COc1ccc(/C=C\c2cc(OC)c(OC)c(OC)c2)cc1OCCCO | 0.63 (≈ 1.68 µM)
14 | 11.6 (≈ 31 µM) |  | 6.8 (≈ 18.2 µM) |  | > 10 | 4.5 (≈ 12 µM) | 8.1 (≈ 21.6 µM) | > 10 |  |  |  |  |  |  |  |  | COc1ccc(/C=C/c2cc(OC)c(OC)c(OC)c2)cc1OCCCO | 2.3 (≈ 6.14 µM)
15 | 0.1 |  | 1.94 |  | 37.2 | 0.33 | 0.28 | 0.36 | 100 | 25 | 50 | 50 |  |  |  |  | COc1ccc(/C=C\c2cc(OC)c(OC)c(OC)c2)cc1OCC[N+](C)(C)C.[I-] | 0.24
16 | 1.5 | 100 | 19 | 7.6 | 0.82 | 1.5 | 0.31 | 0.56 |  |  |  |  | 25 |  |  |  | COc1ccc(/C=C\c2cc(OC)c(OC)c(OC)c2)cc1OCCn1ccnc1.Cl | 0.67
17 | 5.1 |  | 0.348 | > 40 | > 10 | 3.4 | 1.6 | 3.3 |  |  |  |  |  |  |  |  | COc1ccc(/C=C\c2cc(OC)c(OC)c(OC)c2)cc1OCCN1CCCCC1.Cl | 4.2
18 | 0.64 |  | 0.523 | > 40 | > 10 | 0.38 | 0.21 | 0.34 |  |  |  |  |  |  |  |  | COc1ccc(/C=C\c2cc(OC)c(OC)c(OC)c2)cc1OCCN(C)C.Cl | 0.47
19 | 4.9 |  | 0.0232 | 20 | 2.3 | 0.56 | 0.0064 | 0.0033 |  |  |  |  |  |  |  |  | COc1ccc(/C=C\c2cc(OC)c(OC)c(OC)c2)cc1OCCn1cccc1.Cl | 0.003
20 | 0.28 (≈ 0.777 µM) | 100 | 0.195 (≈ 0.541 µM) | 2.8 | 0.045 (≈ 0.125 µM) | 0.32 (≈ 0.888 µM) | 0.028 (≈ 0.0777 µM) | 0.14 (≈ 0.388 µM) |  |  |  |  |  |  |  |  | COc1ccc(/C=C\c2cc(OC)c(OC)c(OC)c2)cc1OCCO | 0.069 (≈ 0.191 µM)
21 | 0.97 | 100 | 0.634 | > 40 | 2.9 | 0.4 | 0.22 | 0.41 |  |  |  |  |  |  |  |  | COc1ccc(/C=C\c2cc(OC)c(OC)c(OC)c2)cc1OCCN1CCOCC1.Cl | 0.53
22 | > 10 |  | 1.6 | > 40 | > 10 | 4.1 | 2.8 | 3.4 |  |  |  |  |  |  |  |  | COc1ccc(/C=C\c2cc(OC)c(OC)c(OC)c2)cc1OCCN1CCN(C)CC1.Cl.Cl | 2.9
23 | 4.7 (≈ 12.4 µM) |  | 2.9 (≈ 7.65 µM) | > 40 | 2.7 (≈ 7.13 µM) | 3.4 (≈ 8.97 µM) | 2 (≈ 5.28 µM) | 3.7 (≈ 9.77 µM) |  |  |  |  |  |  |  |  | COc1ccc(/C=C\c2cc(OC)c(OC)c(OC)c2)cc1OCCCl | 4.6 (≈ 12.1 µM)
